The M2OR odorant receptor database

What was measured:
Conditions in all cases: stereoisomer not certain
UniProt Q924H8 = target: T1, UniProt Q924H8
T1 sequence (whole entry): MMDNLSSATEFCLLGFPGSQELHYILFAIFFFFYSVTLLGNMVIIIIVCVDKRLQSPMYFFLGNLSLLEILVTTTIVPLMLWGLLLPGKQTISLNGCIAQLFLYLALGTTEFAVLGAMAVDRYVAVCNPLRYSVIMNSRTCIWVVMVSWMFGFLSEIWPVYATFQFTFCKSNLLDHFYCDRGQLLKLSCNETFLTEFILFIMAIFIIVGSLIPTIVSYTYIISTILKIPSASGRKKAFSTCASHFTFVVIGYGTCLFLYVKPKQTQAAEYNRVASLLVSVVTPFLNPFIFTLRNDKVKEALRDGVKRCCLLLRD
In short: (§1)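 Each receptor–molecule pair is labelled responsive or non-responsive (inactive) according to whether the original authors judged the measured signal statistically different from baseline. The data were taken from the main text and supplementary material of published papers and checked for typos and inconsistencies. Assay methods differed by source, with transient luciferase assays in mammalian cell lines being common.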

UniProt Q9EPN9 = target: T2, UniProt Q9EPN9
T2 sequence (whole entry): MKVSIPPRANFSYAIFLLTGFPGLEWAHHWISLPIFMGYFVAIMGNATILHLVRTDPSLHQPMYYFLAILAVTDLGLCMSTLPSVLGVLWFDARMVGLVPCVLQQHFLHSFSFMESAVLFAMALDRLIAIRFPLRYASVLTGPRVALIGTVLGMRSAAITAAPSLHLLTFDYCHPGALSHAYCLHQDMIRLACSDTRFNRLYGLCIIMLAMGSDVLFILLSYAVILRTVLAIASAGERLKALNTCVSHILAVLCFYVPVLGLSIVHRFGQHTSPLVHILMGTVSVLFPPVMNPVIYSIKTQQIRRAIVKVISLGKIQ
In short: as §1

UniProt Q9R0K2 = target: UniProt Q9R0K2
Sequence of UniProt Q9R0K2 (Q9R0K2 as listed by the source): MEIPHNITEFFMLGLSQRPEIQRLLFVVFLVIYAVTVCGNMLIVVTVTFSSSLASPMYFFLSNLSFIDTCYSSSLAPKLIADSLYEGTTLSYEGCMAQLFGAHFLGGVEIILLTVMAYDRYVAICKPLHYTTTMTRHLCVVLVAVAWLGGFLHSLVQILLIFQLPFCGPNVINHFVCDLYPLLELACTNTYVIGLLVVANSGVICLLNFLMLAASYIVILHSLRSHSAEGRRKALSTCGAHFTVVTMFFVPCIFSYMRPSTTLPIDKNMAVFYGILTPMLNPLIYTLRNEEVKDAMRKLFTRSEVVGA
In short: as §1

UniProt Q9WU86 = target: T3, UniProt Q9WU86
T3 sequence (whole entry): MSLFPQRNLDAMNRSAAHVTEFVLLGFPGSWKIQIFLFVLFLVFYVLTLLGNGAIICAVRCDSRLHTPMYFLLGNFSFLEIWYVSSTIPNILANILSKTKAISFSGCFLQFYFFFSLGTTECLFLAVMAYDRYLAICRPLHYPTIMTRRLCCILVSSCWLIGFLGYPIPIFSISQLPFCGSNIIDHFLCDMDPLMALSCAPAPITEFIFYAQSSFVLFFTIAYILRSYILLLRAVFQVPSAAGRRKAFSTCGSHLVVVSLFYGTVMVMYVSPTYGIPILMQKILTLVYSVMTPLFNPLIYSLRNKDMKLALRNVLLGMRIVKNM
In short: as §1

UniProt Q9WVD9 = target: UniProt Q9WVD9
Sequence of UniProt Q9WVD9 (Q9WVD9 as listed by the source): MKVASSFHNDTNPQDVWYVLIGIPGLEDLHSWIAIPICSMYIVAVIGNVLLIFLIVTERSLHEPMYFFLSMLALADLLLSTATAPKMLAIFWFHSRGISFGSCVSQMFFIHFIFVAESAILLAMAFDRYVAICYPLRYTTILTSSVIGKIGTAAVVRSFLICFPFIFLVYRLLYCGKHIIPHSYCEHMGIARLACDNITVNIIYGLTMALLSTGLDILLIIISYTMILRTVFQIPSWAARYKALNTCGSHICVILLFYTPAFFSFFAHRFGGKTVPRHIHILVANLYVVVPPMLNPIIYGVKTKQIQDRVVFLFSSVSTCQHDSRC
In short: as §1

UniProt Q9WVN5 = target: T4, UniProt Q9WVN5
T4 sequence (whole entry): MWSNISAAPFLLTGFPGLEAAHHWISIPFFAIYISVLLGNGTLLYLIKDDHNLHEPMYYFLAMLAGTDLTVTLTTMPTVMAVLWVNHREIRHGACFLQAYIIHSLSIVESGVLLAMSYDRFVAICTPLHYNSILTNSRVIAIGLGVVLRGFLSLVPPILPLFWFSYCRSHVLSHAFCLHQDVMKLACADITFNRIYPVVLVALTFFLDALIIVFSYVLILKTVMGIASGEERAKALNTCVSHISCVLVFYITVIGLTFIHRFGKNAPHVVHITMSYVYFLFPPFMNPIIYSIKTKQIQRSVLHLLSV
In short: as §1

UniProt Q99NH4 = target: T5, UniProt Q99NH4
T5 sequence (whole entry): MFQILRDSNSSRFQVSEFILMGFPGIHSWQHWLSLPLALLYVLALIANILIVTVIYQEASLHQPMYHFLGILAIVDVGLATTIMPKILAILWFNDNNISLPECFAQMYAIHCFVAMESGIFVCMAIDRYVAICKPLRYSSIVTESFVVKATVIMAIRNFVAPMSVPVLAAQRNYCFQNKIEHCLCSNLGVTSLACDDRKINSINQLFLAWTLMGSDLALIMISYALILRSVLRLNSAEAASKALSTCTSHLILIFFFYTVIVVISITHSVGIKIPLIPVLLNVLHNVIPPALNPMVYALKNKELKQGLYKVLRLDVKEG
In short: as §1

UniProt Q924X8 = target: T6, UniProt Q924X8
T6 sequence (whole entry): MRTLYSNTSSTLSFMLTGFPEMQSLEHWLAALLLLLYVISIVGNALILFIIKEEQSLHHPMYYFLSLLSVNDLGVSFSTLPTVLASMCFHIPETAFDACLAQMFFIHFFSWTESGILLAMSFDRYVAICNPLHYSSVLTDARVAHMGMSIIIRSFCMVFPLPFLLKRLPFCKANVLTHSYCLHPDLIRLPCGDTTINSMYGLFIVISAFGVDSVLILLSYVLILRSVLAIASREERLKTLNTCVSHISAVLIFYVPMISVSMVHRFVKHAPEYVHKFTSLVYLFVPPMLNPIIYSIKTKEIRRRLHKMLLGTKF
In short: as §1

UniProt Q9WU94 = target: T7, UniProt Q9WU94
T7 sequence (whole entry): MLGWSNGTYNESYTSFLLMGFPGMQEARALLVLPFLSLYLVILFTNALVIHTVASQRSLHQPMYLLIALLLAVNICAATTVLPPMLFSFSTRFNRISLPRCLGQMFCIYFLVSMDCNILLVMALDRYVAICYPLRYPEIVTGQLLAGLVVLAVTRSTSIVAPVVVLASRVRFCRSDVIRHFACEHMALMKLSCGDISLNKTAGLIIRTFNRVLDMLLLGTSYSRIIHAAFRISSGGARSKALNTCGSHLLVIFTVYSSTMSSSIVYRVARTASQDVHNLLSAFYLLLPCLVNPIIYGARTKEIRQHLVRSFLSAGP
In short: as §1

UniProt Q9WVD7 = target: T8, UniProt Q9WVD7
T8 sequence (whole entry): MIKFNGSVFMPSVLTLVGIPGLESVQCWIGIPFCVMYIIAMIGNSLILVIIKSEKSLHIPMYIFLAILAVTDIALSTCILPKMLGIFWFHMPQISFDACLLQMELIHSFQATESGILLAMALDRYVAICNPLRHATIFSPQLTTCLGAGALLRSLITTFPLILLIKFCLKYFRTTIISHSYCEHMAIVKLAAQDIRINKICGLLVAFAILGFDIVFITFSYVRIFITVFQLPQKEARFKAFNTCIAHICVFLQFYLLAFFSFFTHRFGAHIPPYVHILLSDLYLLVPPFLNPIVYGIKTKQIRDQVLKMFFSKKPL
In short: as §1

UniProt Q9EQB5 = target: UniProt Q9EQB5
Sequence of UniProt Q9EQB5 (Q9EQB5 as listed by the source): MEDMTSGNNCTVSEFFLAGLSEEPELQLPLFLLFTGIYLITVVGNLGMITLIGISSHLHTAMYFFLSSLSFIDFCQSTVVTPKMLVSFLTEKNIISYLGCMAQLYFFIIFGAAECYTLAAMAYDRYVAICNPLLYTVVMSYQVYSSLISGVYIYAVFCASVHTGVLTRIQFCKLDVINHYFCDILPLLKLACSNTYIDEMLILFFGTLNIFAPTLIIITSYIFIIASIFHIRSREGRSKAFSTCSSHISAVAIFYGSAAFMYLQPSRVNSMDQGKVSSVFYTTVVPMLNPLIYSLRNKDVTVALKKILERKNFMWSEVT
In short: as §1

Measured: odorant receptor agonist call

C=CCOC(=O)CCCCCC
inactive: UniProt Q924H8 | UniProt Q9EPN9 | UniProt Q9R0K2 | UniProt Q9WU86 | UniProt Q9WVD9 | UniProt Q9WVN5

COc1ccccc1
inactive: UniProt Q924H8

CC(C)=CCCC(C)CCO (stereo unspecified)
inactive: UniProt Q924H8 | UniProt Q9EPN9 | UniProt Q9R0K2 | UniProt Q9WU86 | UniProt Q9WVD9 | UniProt Q9WVN5

CSSCc1ccco1
inactive: UniProt Q924H8

CCCCCC=O
active: UniProt Q9WVN5
inactive: UniProt Q924H8 | UniProt Q99NH4 | UniProt Q9EPN9 | UniProt Q9R0K2 | UniProt Q9WU86 | UniProt Q9WVD9

O=C(O)CCCCCBr
inactive: UniProt Q924H8 | UniProt Q99NH4 | UniProt Q9WU94
active: UniProt Q924X8 | UniProt Q9WVD7

CC1CCCCCCCCCCCCC(=O)C1 (stereo unspecified)
inactive: UniProt Q9EQB5

CCCCOC(=O)C(C)OC(=O)CCC (stereo unspecified)
inactive: UniProt Q9EPN9 | UniProt Q9R0K2 | UniProt Q9WU86 | UniProt Q9WVD9 | UniProt Q9WVN5

CC(=O)OCc1ccccc1
inactive: UniProt Q924H8 | UniProt Q9EPN9 | UniProt Q9R0K2 | UniProt Q9WU86 | UniProt Q9WVD9 | UniProt Q9WVN5

O=c1ccc2ccccc2o1
active: UniProt Q9WU86
inactive: UniProt Q9EPN9 | UniProt Q9R0K2 | UniProt Q9WVD9 | UniProt Q9WVN5

CCCCCCCC(=O)[O-].[H+]
active: UniProt Q99NH4 | UniProt Q9WVD7
not listed: UniProt Q924H8 | UniProt Q9EQB5
inactive: all other assays above

O=C([O-])CCCC(=O)[O-].[H+].[H+]
inactive: UniProt Q99NH4

CCC(=O)C(=O)CC
inactive: UniProt Q924H8 | UniProt Q9EPN9 | UniProt Q9R0K2 | UniProt Q9WU86 | UniProt Q9WVD9 | UniProt Q9WVN5

O=C([O-])CCCCC(=O)[O-].[H+].[H+]
active: UniProt Q924X8
inactive: UniProt Q99NH4 | UniProt Q9WU94 | UniProt Q9WVD7

CC12CCC(CC1=O)C2(C)C (stereo unspecified)
inactive: UniProt Q924H8 | UniProt Q9EPN9 | UniProt Q9R0K2 | UniProt Q9WU86 | UniProt Q9WVD9 | UniProt Q9WVN5

C=C(C)C1CCC(C)C(=O)C1 (stereo unspecified)
inactive: UniProt Q924H8 | UniProt Q9EPN9 | UniProt Q9R0K2 | UniProt Q9WU86 | UniProt Q9WVD9 | UniProt Q9WVN5

CCCCCO
not listed: UniProt Q924H8 | UniProt Q9EQB5
inactive: all other assays above

CCCCC(=O)CC
inactive: UniProt Q924H8 | UniProt Q9EPN9 | UniProt Q9R0K2 | UniProt Q9WU86 | UniProt Q9WVD9 | UniProt Q9WVN5

CCCCCC1=C(C)CCC1=O
inactive: UniProt Q924H8 | UniProt Q9EPN9 | UniProt Q9R0K2 | UniProt Q9WU86 | UniProt Q9WVD9 | UniProt Q9WVN5
